Columns and labels:
[1] = target: T1, Trehalose-phosphatase (Brugia malayi) (UniProt A8NS89); assay: Inhibition of Brugia malayi T6PP using T6P as substrate assessed as fraction of enzyme unbound with compound by measuring ratio of initial velocities of T6P substrate hydrolysis in presence and absence of compound at 1 mM […] by BioMol green dye based HTS assay
T1 sequence (whole entry): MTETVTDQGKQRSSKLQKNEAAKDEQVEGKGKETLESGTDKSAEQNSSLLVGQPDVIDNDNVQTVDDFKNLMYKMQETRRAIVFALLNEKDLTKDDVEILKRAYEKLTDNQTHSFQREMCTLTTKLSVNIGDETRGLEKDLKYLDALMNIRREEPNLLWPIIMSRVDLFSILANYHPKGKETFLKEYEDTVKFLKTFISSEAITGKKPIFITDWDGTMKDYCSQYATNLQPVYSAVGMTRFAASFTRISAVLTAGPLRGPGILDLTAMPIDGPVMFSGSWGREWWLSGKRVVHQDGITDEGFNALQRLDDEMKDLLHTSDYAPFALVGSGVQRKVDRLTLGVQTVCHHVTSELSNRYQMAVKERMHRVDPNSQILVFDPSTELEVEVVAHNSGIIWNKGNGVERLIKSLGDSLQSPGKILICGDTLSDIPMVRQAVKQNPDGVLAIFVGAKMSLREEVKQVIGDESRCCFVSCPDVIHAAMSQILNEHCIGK

Ascaris suum [2] = assay: Inhibition of Ascaris suum T6PP using T6P as substrate assessed as fraction of enzyme unbound with compound by measuring ratio of initial velocities of T6P substrate hydrolysis in presence and absence of compound at 1 mM after 5 mins by BioMol green dye based HTS assay
Procedure, shortened: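 T6P is at half saturation ([T6P] = Km), with and without 1 mM inhibitor, at 25 °C. Released phosphate is detected with dye (30 min incubation) by A625. The reported value is V_I/V, the initial-velocity ratio.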

Shigella boydii [3] = assay: Inhibition of Shigella boydii T6PP using T6P as substrate assessed as fraction of enzyme unbound with compound by measuring ratio of initial velocities of T6P substrate hydrolysis in presence and absence of compound at 1 mM after 5 mins by BioMol green dye based HTS assay
Procedure, shortened: (§1)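 Freshly purified St-T6PP or Sb-T6PP (5–25 nM) in 50 mM Hepes pH 7.5, 25 mM NaCl, 2 mM MgCl₂, 5% glycerol at 25 °C. T6P at half saturation (Km) for each enzyme. Hydrolysis rate was compared with and without 1 mM inhibitor; phosphate read at 625 nm after 30 min incubation. The ratio VI/V gives the fraction of enzyme not inhibitor-bound.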

[4] = tested on: Salmonella enterica subsp. enterica serovar Typhimurium; assay: Inhibition of Salmonella typhimurium T6PP using T6P as substrate assessed as fraction of enzyme unbound with compound by measuring ratio of initial velocities of T6P substrate hydrolysis in presence and absence of compound at 1 mM after 5 mins by BioMol green dye based HTS assay; procedure, shortened: as §1
Trehalose-phosphatase [5] = target: T2, Trehalose-phosphatase (Brugia malayi, UniProt A8NS89); assay: Competitive inhibition of Brugia malayi T6PP using T6P as substrate by Lineweaver-Burk plot analysis
T2 sequence (A8NS89 whole entry): T1 sequence (whole entry)
Procedure, shortened: (§2)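 Continuous phosphate-release assay (EnzChek, MESG/purine nucleoside phosphorylase) at 25 °C. Initial velocities of T6P hydrolysis by T6PP were taken at varied T6P with inhibitor at 0, Ki and 2×Ki. Km and Vmax come from double-reciprocal plots.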

[6] = Inhibition of Ascaris suum T6PP using T6P as substrate by Lineweaver-Burk plot analysis
[7] = Inhibition of Shigella boydii T6PP using T6P as substrate by Lineweaver-Burk plot analysis; procedure, shortened: as §2
[8] = Inhibition of Salmonella typhimurium T6PP using T6P as substrate by Lineweaver-Burk plot analysis; parameters: species or system Salmonella enterica subsp. enterica serovar Typhimurium; procedure, shortened: as §2
Shigella boydii [9] = assay: Inhibition of Shigella boydii T6PP assessed as Vmax for substrate using T6P as substrate by Lineweaver-Burk plot analysis; procedure, shortened: as §2
Shigella boydii [10] = assay: Inhibition of Shigella boydii T6PP assessed as Km for substrate using T6P as substrate by Lineweaver-Burk plot analysis; procedure, shortened: as §2
Ascaris suum [11] = assay: Inhibition of Ascaris suum T6PP assessed as Vmax for substrate using T6P as substrate by Lineweaver-Burk plot analysis; procedure, shortened: as §2
Ascaris suum [12] = assay: Inhibition of Ascaris suum T6PP assessed as Km for substrate using T6P as substrate by Lineweaver-Burk plot analysis; procedure, shortened: as §2
[13] = tested on: Salmonella enterica subsp. enterica serovar Typhimurium; assay: Inhibition of Salmonella typhimurium T6PP assessed as Vmax for substrate using T6P as substrate by Lineweaver-Burk plot analysis; procedure, shortened: as §2
[14] = tested on: Salmonella enterica subsp. enterica serovar Typhimurium; assay: Inhibition of Salmonella typhimurium T6PP assessed as Km for substrate using T6P as substrate by Lineweaver-Burk plot analysis; procedure, shortened: as §2
Trehalose-phosphatase [15] = target: T2, Trehalose-phosphatase; assay: Reversible competitive inhibition of Brugia malayi T6PP using T6P as substrate by Lineweaver-Burk plot analysis

## CO[C@H]1O[C@H](COS(=O)(=O)O)[C@@H](O)[C@H](O)[C@H]1O
[1]
  Ratio: 0.8
Ascaris suum [2]
  Ratio: 1.07
Shigella boydii [3]
  Ratio: 1
[4]
  Ratio: 1.04

## O=Cc1ccccc1O[C@@H]1O[C@H](COS(=O)(=O)O)[C@@H](O)[C@H](O)[C@H]1O
[1]
  Ratio: 0.79
Ascaris suum [2]
  Ratio: 0.99
Shigella boydii [3]
  Ratio: 0.96
[4]
  Ratio: 0.85

## O=S(=O)(O)OC[C@H]1O[C@@H](Oc2cccc(CO)c2)[C@H](O)[C@@H](O)[C@@H]1O
[1]
  Ratio: 0.69
Ascaris suum [2]
  Ratio: 0.63
Shigella boydii [3]
  Ratio: 0.46
[4]
  Ratio: 0.77

## CCCCCCCCO[C@@H]1O[C@H](COS(=O)(=O)O)[C@@H](O)[C@H](O)[C@H]1O
[1]
  Ratio: 0.72
Ascaris suum [2]
  Ratio: 0.9
Shigella boydii [3]
  Ratio: 0.79
[4]
  Ratio: 0.54

## OC[C@H]1O[C@@H](Oc2ccccc2)[C@H](O)[C@@H](O)[C@@H]1O
[1]
  Ratio: 1.12
Ascaris suum [2]
  Ratio: 1
Shigella boydii [3]
  Ratio: 0.9
[4]
  Ratio: 0.87

## CCCCCCc1ccc(O[C@H]2O[C@H](COS(=O)(=O)O)[C@@H](O)[C@H](O)[C@H]2O)cc1
Trehalose-phosphatase [5]
  Ki: 80 to 82 µM
[6]
  Ki: 350 µM
[7]
  Ki: 78 µM
[8]
  Ki: 280 µM
Shigella boydii [9]
  Vmax: 0.541 µM/s
Shigella boydii [10]
  Km: 239 µM
Ascaris suum [11]
  Vmax: 0.631 µM/s
Ascaris suum [12]
  Km: 353 µM
[13]
  Vmax: 0.495 µM/s
[14]
  Km: 394 µM

## OC[C@H]1O[C@@H](n2cc(-c3ccccc3)nn2)[C@H](O)[C@@H](O)[C@@H]1O
[1]
  Ratio: 0.85
Ascaris suum [2]
  Ratio: 0.96
Shigella boydii [3]
  Ratio: 1
[4]
  Ratio: 0.9

## O=[N+]([O-])c1ccc(O[C@@H]2O[C@H](COS(=O)(=O)O)[C@@H](O)[C@H](O)[C@H]2O)cc1
[1]
  Ratio: 0.64
Ascaris suum [2]
  Ratio: 0.83
Shigella boydii [3]
  Ratio: 0.77
[4]
  Ratio: 0.68

## O=Cc1ccc(O[C@@H]2O[C@H](COS(=O)(=O)O)[C@@H](O)[C@H](O)[C@H]2O)cc1
[1]
  Ratio: 1
Ascaris suum [2]
  Ratio: 0.81
Shigella boydii [3]
  Ratio: 1.06
[4]
  Ratio: 0.87

## Nc1ccc(O[C@@H]2O[C@H](COS(=O)(=O)O)[C@@H](O)[C@H](O)[C@H]2O)cc1
[1]
  Ratio: 0.63
Ascaris suum [2]
  Ratio: 0.74
Shigella boydii [3]
  Ratio: 1.03
[4]
  Ratio: 0.94

## O=S(=O)(O)OC[C@H]1O[C@H](Oc2ccccc2)[C@H](O)[C@@H](O)[C@@H]1O
[1]
  Ratio: 0.42
Ascaris suum [2]
  Ratio: 0.71
Shigella boydii [3]
  Ratio: 0.76
[4]
  Ratio: 0.64
Trehalose-phosphatase [15]
  Ki: 320 µM

## CCCCCCCCc1ccc(O[C@@H]2O[C@H](COS(=O)(=O)O)[C@@H](O)[C@H](O)[C@H]2O)cc1
Trehalose-phosphatase [5]
  Ki: 60 to 61 µM
[6]
  Ki: 180 µM
[7]
  Ki: 13 µM
[8]
  Ki: 120 µM
[1]
  Ratio: 0.07
Ascaris suum [2]
  Ratio: 0.02
Shigella boydii [3]
  Ratio: 0.04
[4]
  Ratio: 0.01
Shigella boydii [9]
  Vmax: 0.495 µM/s
Shigella boydii [10]
  Km: 222 µM
Ascaris suum [11]
  Vmax: 0.343 µM/s
Ascaris suum [12]
  Km: 336 µM
[13]
  Vmax: 0.183 µM/s
[14]
  Km: 428 µM

## O=S(=O)(O)OC[C@H]1O[C@H](OCc2ccccc2)[C@H](O)[C@@H](O)[C@@H]1O
Trehalose-phosphatase [5]
  Ki: 160 µM
[1]
  Ratio: 0.07
Ascaris suum [2]
  Ratio: 0.86
Shigella boydii [3]
  Ratio: 0.74
[4]
  Ratio: 0.47

## O=S(=O)(O)OCc1cccc(O[C@@H]2O[C@H](CO)[C@@H](O)[C@H](O)[C@H]2O)c1
[1]
  Ratio: 0.59
Ascaris suum [2]
  Ratio: 0.98
Shigella boydii [3]
  Ratio: 0.8
[4]
  Ratio: 0.85

## O=S(=O)(O)OC[C@H]1O[C@@H](Oc2cccc3ccccc23)[C@H](O)[C@@H](O)[C@@H]1O
[1]
  Ratio: 0.85
Ascaris suum [2]
  Ratio: 0.91
Shigella boydii [3]
  Ratio: 0.85
[4]
  Ratio: 0.8

## CO[C@H]1O[C@H](COS(=O)(=O)O)[C@@H](O)[C@H](OCc2ccccc2)[C@H]1O
[1]
  Ratio: 0.67
Ascaris suum [2]
  Ratio: 1.04
Shigella boydii [3]
  Ratio: 0.84
[4]
  Ratio: 0.99

## O=Cc1cccc(O[C@@H]2O[C@H](COS(=O)(=O)O)[C@@H](O)[C@H](O)[C@H]2O)c1
[1]
  Ratio: 1.05
Ascaris suum [2]
  Ratio: 0.78
Shigella boydii [3]
  Ratio: 0.81
[4]
  Ratio: 0.95
